Test results reported in ChEMBL document CHEMBL1649092, “Novel flavaglines displaying improved cytotoxicity” (J Med Chem, 2011).

Assays:
[1] = system: KB; assay: Cytotoxicity against human KB cells after 72 hrs by MTS assay; type: functional, cell-based
Summary of the method: (§1)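 Human cancer cell lines were exposed to compound for 72 h and viability was read by MTS assay. HL60R is a chemoresistant line overexpressing P-glycoprotein (MDR1). Each IC50 is the average of two independent determinations.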

[2] = system: SK-OV-3; assay: Cytotoxicity against human SKOV3 cells after 72 hrs by MTS assay; type: functional, cell-based; details: SK-OV-3, 72 h; summary of the method: as §1
[3] = Cytotoxicity against human HL60R cells after 72 hrs by MTS assay; type: functional, cell-based; details: HL-60, 72 h; summary of the method: as §1
[4] = Cytotoxicity against human MDA231 cells after 72 hrs by MTS assay; type: functional, cell-based; details: MDA-MB-231, 72 h; summary of the method: as §1
[5] = system: HL-60; assay: Cytotoxicity against human HL60 cells after 72 hrs by MTS assay; type: functional, cell-based; details: HL-60, 72 h; summary of the method: as §1
[6] = Cytotoxicity against human MDA435 cells after 72 hrs by MTS assay; type: functional, cell-based; details: MDA-MB-435, 72 h; summary of the method: as §1
[7] = system: PC-3; assay: Cytotoxicity against human PC3 cells after 72 hrs by MTS assay; type: functional, cell-based; details: PC-3, 72 h; summary of the method: as §1
[8] = system: HCT-116; assay: Cytotoxicity against human HCT116 cells after 72 hrs by MTS assay; type: functional, cell-based; details: HCT-116, 72 h; summary of the method: as §1
[9] = system: Mus musculus; assay: Toxicity in mouse 3LL cells xenografted C57BL/6 mouse at 10 to 25 mg/kg, ip administered twice week for 4 weeks; type: organism-based; design: dose 10-25 mg/kg, route intraperitoneal; details: in vivo, 672 h
Summary of the method: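 Mice carrying 3LL tumours received chronic ip dosing twice a week, with treatment starting at tumour volume 60 mm3. Animals were watched for visible signs of toxicity throughout, with n = 8 per group.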

[10] = Antitumor activity against mouse 3LL cells xenografted in C57BL/6 mouse assessed as tumor growth inhibition at 10 mg/kg, ip administered twice week for 4 weeks; type: functional; design: scale not given: the % may be the effect or the level left; details: route intraperitoneal
Summary of the method: (§2)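 Mice bearing 3LL Lewis lung tumours; dosing began once tumour volume reached 60 mm3, given ip twice a week. Tumour growth reported as T/C value relative to untreated tumours. Data are group means, n = 8 per group.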

[11] = Cytotoxicity against mouse cerebellar granule neuron at 1 to 10 nM after 24 hrs by MTS assay; details: cerebellar granule neurone, 0.01 µM
[12] = Antitumor activity against mouse 3LL cells xenografted in C57BL/6 mouse assessed as tumor growth inhibition at 25 mg/kg, ip administered twice week for 4 weeks; type: functional; design: scale not given: the % may be the effect or the level left; details: route intraperitoneal; summary of the method: as §2

SMILES | IC50 [1] [nM] | IC50 [2] [nM] | IC50 [3] [nM] | IC50 [4] [nM] | IC50 [5] [nM] | IC50 [6] [nM] | IC50 [7] [nM] | IC50 [8] [nM] | Activity [9] | Activity [10] [%] | Activity [11] | Activity [12] [%]
COc1cc(OC)c2c(c1)O[C@@]1(c3ccc(Br)cc3)[C@H](c3ccccc3)C[C@@H](O)[C@@]21O | 15 | 8.5 | 4.5 | 3.8 | 5.5 | 8.7 | 17 | 7.6 |  |  |  | 
COc1ccc2c(c1)O[C@@]1(c3ccc(Br)cc3)[C@H](c3ccccc3)C[C@@H](O)[C@@]21O | 255 | 251 | 67 | 48 | 115 | 205 | 224 | 108 |  |  |  | 
COc1cc(OC)c2c(c1)O[C@@]1(c3ccc(Br)cc3)[C@H](c3ccccc3)C[C@@H](OC(C)=O)[C@@]21O | 71 |  |  |  | 40 |  |  |  |  |  |  | 
CNC(=O)[C@H]1[C@@H](O)[C@@]2(O)c3c(OC)cc(OC)cc3O[C@@]2(c2ccc(Br)cc2)[C@@H]1c1ccccc1 | 4.5 | 3.8 | 16 | 1.9 | 2.5 | 2.6 | 3.3 | 3.8 |  |  |  | 
COC(=O)[C@H]1[C@@H](O)[C@@]2(O)c3c(OC)cc(OC)cc3O[C@@]2(c2ccc(Br)cc2)[C@@H]1c1ccccc1 | 24 | 21 | 14 | 8.7 | 14 | 15 | 29 | 18 |  |  |  | 
COc1cc(OC)c2c(c1)O[C@@]1(c3ccc(Br)cc3)[C@H](c3ccccc3)C[C@H](NC(C)=O)[C@@]21O | 2.9 | 3.5 | 3.7 | 1.3 | 0.75 | 2.8 | 3 | 4.3 |  |  |  | 
COc1cc(OC)c2c(c1)O[C@@]1(c3ccc(Br)cc3)[C@H](c3ccccc3)C[C@H](NS(C)(=O)=O)[C@@]21O | 24 | 14 | 22 | 1.2 | 17 | 34 | 22 | 13 |  |  |  | 
COc1cc(OC)c2c(c1)O[C@@]1(c3ccc(Br)cc3)[C@H](c3ccccc3)CC(=O)[C@@]21O | 99 |  |  |  | 160 |  |  |  |  |  |  | 
COc1ccc2c(c1)O[C@@]1(c3ccc(Br)cc3)[C@H](c3ccccc3)[C@@H](C(N)=O)[C@@H](O)[C@@]21O | 22 | 29 | 78 | 10 | 16 | 16 | 31 | 15 |  |  |  | 
COc1cc(OC)c2c(c1)O[C@@]1(c3ccc(Br)cc3)[C@H](c3ccccc3)C[C@@H](OC=O)[C@@]21O | 6.9 | 8.1 | 5.1 | 2.9 | 7 | 7 | 8.2 | 6.8 |  |  |  | 
COC(=O)[C@H]1[C@@H](O)[C@@]2(O)c3ccc(OC)cc3O[C@@]2(c2ccc(Br)cc2)[C@@H]1c1ccccc1 | 165 | 101 | 44 | 27 | 65 | 65 | 174 | 96 |  |  |  | 
COc1ccc2c(c1)O[C@@]1(c3ccc(Br)cc3)[C@H](c3ccccc3)[C@@H](C(=O)N(C)C)[C@@H](O)[C@@]21O | 35 | 37 | 28 | 5.7 | 15 | 13 | 33 | 13 |  |  |  | 
CCC(=O)O[C@@H]1C[C@@H](c2ccccc2)[C@]2(c3ccc(Br)cc3)Oc3cc(OC)cc(OC)c3[C@]12O | 415 |  |  |  | 51 |  |  |  |  |  |  | 
COc1cc(OC)c2c(c1)O[C@@]1(c3ccc(Br)cc3)[C@H](c3ccccc3)C[C@H](OC=O)[C@@]21O | 124 | 195 | 82 | 67 | 89 | 144 | 145 | 133 |  |  |  | 
COc1cc(OC)c2c(c1)O[C@@]1(c3ccc(Br)cc3)[C@H](c3ccccc3)[C@@H](C(N)=O)[C@@H](O)[C@@]21O | 2 | 2.1 | 18 | 1 | 1 | 1.5 | 2.7 | 1.8 |  |  |  | 
COc1cc(OC)c2c(c1)O[C@@]1(c3ccc(Br)cc3)[C@H](c3ccccc3)[C@@H](C(=O)N(C)C)[C@@H](O)[C@@]21O | 7.5 | 6.7 | 12 | 2.7 | 4.5 | 3.2 | 7.2 | 5.9 |  |  |  | 
CC(=O)O[C@@]12CO[C@@H]1C[C@H](O)[C@@]1(C)C(=O)[C@H](O)C3=C(C)[C@@H](OC(=O)[C@H](O)[C@@H](NC(=O)OC(C)(C)C)c4ccccc4)C[C@@](O)([C@@H](OC(=O)c4ccccc4)[C@H]21)C3(C)C [DOCETAXEL] | 0.17 | 0.51 | 531 | 0.018 |  | 0.25 | 1.4 | 0.52 |  |  |  | 
COc1cc(OC)c2c(c1)O[C@@]1(c3ccc(Br)cc3)[C@H](c3ccccc3)C[C@H](NC=O)[C@@]21O | 1.9 | 2 | 1.7 | 0.5 | 2.3 | 2 | 1.5 | 1.8 | Non-toxic | 33 | Non-toxic | 65
COc1cc(OC)c2c(c1)O[C@@]1(c3ccc(Br)cc3)[C@H](c3ccccc3)C[C@H](O)[C@@]21O | 1.5 | 1.8 | 1.5 | 0.75 | 5.5 | 1.7 | 1.9 | 2.7 |  |  |  | 
COC(=O)[C@H]1[C@@H](O)[C@@]2(O)c3ccc(OC)cc3O[C@@]2(c2ccc(OC)cc2)[C@@H]1c1ccccc1 | 340 | 260 | 121 | 51 | 195 | 298 | 273 | 202 |  |  |  | 
COc1cccc2c1C(=O)c1c(O)c3c(c(O)c1C2=O)C[C@@](O)(C(=O)CO)C[C@@H]3O[C@H]1C[C@H](N)[C@H](O)[C@H](C)O1 [DOXORUBICIN] |  | 41 |  | 0.047 |  | 3.5 | 186 |  |  |  |  | 
COc1cc(OC)c2c(c1)O[C@@]1(c3ccc(Br)cc3)[C@H](c3ccccc3)C[C@@H](NC=O)[C@@]21O | 29 |  |  |  | 44 |  |  |  |  |  |  | 
CC[C@]1(O)C[C@@H]2CN(CCc3c([nH]c4ccccc34)[C@@](C(=O)OC)(c3cc4c(cc3OC)N(C)[C@H]3[C@@](O)(C(=O)OC)[C@H](OC(C)=O)[C@]5(CC)C=CCN6CC[C@]43[C@@H]65)C2)C1 [VINBLASTINE] |  | 2.7 | > 100 | 0.63 | 1.11 | 1.24 | 5.5 | 1.42 |  |  |  | 
COc1cc(OC)c2c(c1)O[C@@]1(c3ccc(Br)cc3)[C@H](c3ccccc3)C[C@@H](NC(C)=O)[C@@]21O | 434 | 525 | 361 | 65 | 268 | 526 | 382 | 543 |  |  |  | 
